Publication PMC3206604 (Journal of natural products, 2011)

Experiments:
[1] = system: HT-29 human colon cancer cells; test: Mitochondrial transmembrane potential; type: cell-based; conditions: HT-29 cells; for MTP ED50: reduction of mitochondrial transmembrane potential (ΔΨm)
Procedure, shortened: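 ΔΨm detected with a JC-1 mitochondrial membrane potential kit, following a previously established protocol. A positive control was run alongside the test compounds. Values were reported as ED50.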

[2] = target: human 20S proteasome (Homo sapiens, UniProt P28074); test: Proteasome inhibition assay; type: biochemical; conditions: for proteasome ED50 / IC50: Table 3, results expressed as ED50; for IC50: read-out: proteasome ED50
[3] = system: human colon cancer cells (HT-29); test: Cytotoxicity assay; type: cell-based; conditions: HT-29 cells, standard protocol
[4] = system: human 20S proteasome; test: Proteasome inhibition assay; type: biochemical; conditions: Table 3, results expressed as ED50

Molecule	MTP ED50 [1]	proteasome ED50 [2]	further results
O=C1C[C@@H](c2ccccc2)Oc2c(Cc3ccccc3O)c(O)c(Cc3cc(Cc4cc(Cc5ccccc5O)ccc4O)ccc3O)c(O)c21 [compound 2, (2S)-5,7-dihydroxy-6-(2‴-hydroxy-5‴-(2′‴-hydroxy-5′‴-(2″‴-hydroxybenzyl)benzyl)benzyl)-8-(2″-hydroxybenzyl)-flavanone]	6.8 µM	>20 µM	–
7-methoxydichamanetin [compound 8]	1.6 µM	3.45 ± 0.18 µM	–
5,7-dihydroxy-6-(2‴-hydroxy-5‴-(2′‴-hydroxy-5′‴-(2″‴-hydroxy-5″‴-(2‴‴-hydroxybenzyl)benzyl)benzyl) benzyl)-8-(2″-hydroxybenzyl)-flavanone [compound 3]	2.5 µM	>20 µM	–
CC(=O)O[C@H]1C(=O)[C@@]2(C)[C@H]([C@H](OC(=O)c3ccccc3)[C@]3(O)C[C@H](OC(=O)[C@H](O)[C@@H](NC(=O)c4ccccc4)c4ccccc4)C(C)=C1C3(C)C)[C@]1(OC(C)=O)CO[C@@H]1C[C@@H]2O [Paclitaxel]	–	–	cytotoxicity ED50 [3]: 6 nM
O=C1C[C@@H](c2ccccc2)Oc2c(Cc3ccccc3O)c(O)c(Cc3ccccc3O)c(O)c21 [compound 7, dichamanetin]	3.6 µM	–	inhibitory effect in proteasome assay ([2]; human 20S proteasome bioassay): did not show any inhibitory effect; proteasome ED50 [4]: >20 µM
pipercallosine [compound 11]	4.6 µM	>20 µM	–
O=C1C[C@@H](c2ccccc2)Oc2c(Cc3cc(Cc4cc(Cc5ccccc5O)ccc4O)ccc3O)c(O)c(Cc3ccccc3O)c(O)c21 [compound 1, (2S)-5,7-dihydroxy-8-(2″-hydroxy-5″-(2′‴-hydroxy-5′‴-(2″‴-hydroxybenzyl)benzyl)benzyl)-6-(2‴-hydroxybenzyl)-flavanone]	3.7 µM	>20 µM	–
7-methoxychamanetin [compound 6]	13.6 µM	>20 µM	–
O=C1C[C@@H](c2ccccc2)Oc2cc(O)c(Cc3ccccc3O)c(O)c21 [compound 5, isochamanetin]	7.7 µM	–	IC50 [2]: > 20000 nM
5″-(2′‴-hydroxybenzyl)uvarinol [compound 9]	2.3 µM	>20 µM	–
O=C1C[C@@H](c2ccccc2)Oc2cc(O)cc(O)c21 [compound 10, pinocembrin]	>20 µM	–	MTP ED50 (text, printed in μg/mL) ([1]; called inactive): > 20 µg/mL; IC50 [2]: 2870 ± 260 nM
O=C1C[C@@H](c2ccccc2)Oc2c(Cc3cc(Cc4ccccc4O)ccc3O)c(O)c(Cc3cc(Cc4cc(Cc5ccccc5O)ccc4O)ccc3O)c(O)c21 [compound 4, (2S)-5,7-dihydroxy-6-(2‴-hydroxy-5‴-(2″‴-hydroxy-5″‴-(2‴‴-hydroxybenzyl)benzyl)benzyl)-8-(2″-hydroxy-5′‴-(2′‴-hydroxybenzyl)benzyl)-flavanone]	3.9 µM	>20 µM	–
